Series [1] deals with V79. As to the kind of experiment: Cytotoxicity against Chinese Hamster V79 cells assessed as reduction in cell viability measured after 72 hrs by MTT assay. The note with it: Cricetulus griseus, V79, 72 h. The series is classed as cell-based. An outline of the steps: (§1)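 MTT viability assay on cells grown in DMEM with 10% heat-inactivated FBS, penicillin/streptomycin and 20 mM HEPES at 37 °C/5% CO2. Cells were seeded at 1×10^4 per well and allowed to adhere for 24 h, then the medium was refreshed. Compounds were added at 20–140 μM for 72 h at 37 °C, followed by MTT (0.5 mg/mL in serum-free medium) for 4 h. Untreated cells served as control. IC50 is the concentration giving 50% growth inhibition versus control.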
On the technique in general: Tetrazolium dyes change colour on reduction, which living cells bring about.

Series [2] relates to Pseudomonas aeruginosa. The experiment in a line: Antibacterial activity against Pseudomonas aeruginosa NCTC 6749 assessed as bacterial growth inhibition measured after 18 hrs by two-fold serial microdilution method. The series is classed as functional. An outline of the steps:
(§2)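 Two-fold serial broth microdilution in MH II medium following modified CLSI procedures. Compounds were dissolved in DMSO and diluted in medium to at most 1% solvent, tested from 0.03125 to 512 μg/ml. Final inoculum 10^6 CFU/ml. MIC was taken as the lowest concentration with no visible growth after 18 h at 35 °C.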
(In general: In broth dilution the organism is exposed to a series of concentrations in liquid medium.)

For series [3], the system named is Mycobacterium tuberculosis. As to the kind of experiment: Antitubercular activity against Mycobacterium tuberculosis H37Rv ATCC 25618 assessed as inhibition of microbial growth incubated for 1 week by MABA method. The note with it: H37Rv ATCC 25618, 168 h, time 1 weeks. It counts as functional. The gist of the method: (§3)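 Microplate Alamar Blue assay in Middlebrook 7H9 broth with 10% OADC. Inoculum from fresh LJ culture was adjusted to McFarland 1 and diluted 1:20. DMSO stocks were two-fold serially diluted to final 0.125–512 µg/ml, with growth and sterile controls. Plates ran 1 week at 37 °C, then Alamar blue was added for 24 h. MIC is the lowest concentration preventing the blue-to-pink change.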
A general note: The colour change of resazurin is a common sign of viable cells or microbes.

In the next series the test system is Mycobacterium kansasii. The experiment in a line: Antibacterial activity against Mycobacterium kansasii assessed as inhibition of microbial growth incubated for 1 week by MABA method. The series is classed as functional. The note with it: 168 h, time 1 weeks. An outline of the steps:
(§4)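 Microplate Alamar Blue assay using two-fold serial microdilution in Middlebrook 7H9 broth with 10% OADC, compounds 0.125–512 µg/ml from DMSO stocks. Inoculum came from fresh LJ culture, was adjusted to McFarland 1 and diluted 1:20. Plates were incubated 1 week at 37 °C, Alamar blue was added and plates were re-incubated 24 h. MIC was the lowest concentration preventing the blue-to-pink change. Each plate carried growth and sterile controls.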

The subject of series [4] is Staphylococcus aureus. As to the kind of experiment: Antibacterial activity against Staphylococcus aureus ATCC 6538 assessed as bacterial growth inhibition measured after 18 hrs by two-fold serial microdilution method. The series is classed as functional. The gist of the method:
as §2

In series [5] the test system is HaCaT. As to the kind of experiment: Cytotoxicity against human HaCaT cells assessed as reduction in cell viability at 100 uM measured after 72 hrs by MTT assay. It counts as cell-based. An outline of the steps: as §1
Series [6] concerns Mycobacterium intracellulare. As to the kind of experiment: Antimycobacterial activity against Mycobacterium intracellulare assessed as inhibition of microbial growth incubated for 1 week by MABA method. It counts as functional. The note with it: 168 h, time 1 weeks. The gist of the method: as §4
Series [7] relates to Mycolicibacterium fortuitum. As to the kind of experiment: Antibacterial activity against Mycobacterium fortuitum assessed as inhibition of microbial growth incubated for 1 week by MABA method. The series is classed as functional. The note with it: 168 h, time 1 weeks. The gist of the method: as §4
In series [8] the test system is Staphylococcus epidermidis. As to the kind of experiment: Antibacterial activity against Staphylococcus epidermidis ATCC 35984/RP62A assessed as bacterial growth inhibition measured after 18 hrs by two-fold serial microdilution method. The series is classed as functional. An outline of the steps:
as §2

Series [9] relates to Pseudomonas aeruginosa. As to the kind of experiment: Antibacterial activity against Pseudomonas aeruginosa PAO1 assessed as bacterial growth inhibition measured after 18 hrs by two-fold serial microdilution method. It counts as functional. The gist of the method:
as §2

The subject of another series is Mycobacterium avium. As to the kind of experiment: Antimycobacterial activity against Mycobacterium avium assessed as inhibition of microbial growth incubated for 1 week by MABA method. It counts as functional. The note with it: 168 h, time 1 weeks. The gist of the method:
as §3

The test system of series [10] is Staphylococcus epidermidis. As to the kind of experiment: Antibacterial activity against Staphylococcus epidermidis ATCC 1457 assessed as bacterial growth inhibition measured after 18 hrs by two-fold serial microdilution method. It counts as functional. The gist of the method:
as §2

For series [11], the system named is HaCaT. As to the kind of experiment: Cytotoxicity against human HaCaT cells assessed as reduction in cell viability measured after 72 hrs by MTT assay. The series is classed as cell-based. An outline of the steps:
as §1

Series [12] concerns Mycobacterium scrofulaceum. The experiment in a line: Potency index, ratio of isoniazid MIC to test compound MIC for antibacterial activity against Mycobacterium scrofulaceum assessed as inhibition of microbial growth incubated for 1 week by MABA method. The series is classed as functional. The note with it: time 1 weeks.
The subject of the next series is Escherichia coli. The experiment in a line: Antibacterial activity against Escherichia coli ATCC 25922 assessed as bacterial growth inhibition measured after 18 hrs by two-fold serial microdilution method. It counts as functional. The gist of the method:
as §2

The test system of series [13] is Mycobacterium tuberculosis. As to the kind of experiment: Antitubercular activity against Mycobacterium tuberculosis Spec.192 assessed as inhibition of microbial growth incubated for 1 week by MABA method. The series is classed as functional. The note with it: Mycobacterium tuberculosis, 192, 168 h; time 1 weeks. The gist of the method: as §3
The subject of a further series is Klebsiella pneumoniae. As to the kind of experiment: Antibacterial activity against Klebsiella pneumoniae ATCC 10031 assessed as bacterial growth inhibition measured after 18 hrs by two-fold serial microdilution method. The series is classed as functional. The gist of the method: as §2
For another series, the system named is Proteus vulgaris. As to the kind of experiment: Antibacterial activity against Proteus vulgaris NCTC 4635 assessed as bacterial growth inhibition measured after 18 hrs by two-fold serial microdilution method. It counts as functional. The gist of the method: as §2
Series [14] deals with V79. The experiment in a line: Cytotoxicity against Chinese Hamster V79 cells assessed as reduction in cell viability at 100 uM measured after 72 hrs by MTT assay. It counts as cell-based, Cricetulus griseus. The note with it: v79, 72 h. An outline of the steps:
as §1

The test system of series [15] is Mycobacterium scrofulaceum. As to the kind of experiment: Antibacterial activity against Mycobacterium scrofulaceum assessed as inhibition of microbial growth incubated for 1 week by MABA method. It counts as functional. The note with it: 168 h, time 1 weeks. An outline of the steps: as §4
In the next series the test system is Mycobacterium xenopi. The experiment in a line: Antibacterial activity against Mycobacterium xenopi assessed as inhibition of microbial growth incubated for 1 week by MABA method. The series is classed as functional. The note with it: 168 h, time 1 weeks. The gist of the method:
as §4

In series [16] the test system is Staphylococcus aureus. The experiment in a line: Antibacterial activity against Staphylococcus aureus NCTC 4163 assessed as bacterial growth inhibition measured after 18 hrs by two-fold serial microdilution method. It counts as functional. The gist of the method: as §2
Series [17] relates to Staphylococcus epidermidis. The experiment in a line: Antibacterial activity against Staphylococcus epidermidis ATCC 12228 assessed as bacterial growth inhibition measured after 18 hrs by two-fold serial microdilution method. The series is classed as functional. The gist of the method:
as §2

SMILES strings stand for the structures. ≈ marks a conversion by molar mass, not a printed value.

Take `COc1ccc(Nc2nnnn2-c2ccc(Cl)cc2)cc1`: the half-inhibitory concentration (IC50) (commonly the concentration needed to halve the response being measured) turned out to be 115 µM with V79 [1] and 102 µM in the series with HaCaT [11]. The MIC – broadly, the least concentration at which growth counts as inhibited – with Pseudomonas aeruginosa [2] is greater than 256 mg/L; in [3], 8 mg/L; in the series with Mycobacterium kansasii, 512 mg/L; with Staphylococcus aureus [4], greater than 256 mg/L; in series [6] it was 128 mg/L; in series [7], greater than 512 mg/L. Moreover, the MIC in [8] was 256 mg/L (≈ 848 µM); in the series with Pseudomonas aeruginosa [9] it was greater than 256 mg/L; in the series with Mycobacterium avium, 256 mg/L; in [10], greater than 256 mg/L; in the series with Escherichia coli it was greater than 256 mg/L; in series [13], 8 mg/L. For the same compound, the MIC is greater than 256 mg/L in the series with Klebsiella pneumoniae; greater than 256 mg/L with Proteus vulgaris; 16 mg/L in series [15]; 128 mg/L in the series with Mycobacterium xenopi; 256 mg/L (≈ 848 µM) with Staphylococcus aureus [16]; 256 mg/L (≈ 848 µM) in series [17]. Besides, the Activity result in the series on HaCaT [5] and with V79 [14] was “Non-Toxic” in each case. Moreover, the Ratio in [12] was 4.

The record behind these values is ChEMBL document CHEMBL4680121, “Development of (4-methoxyphenyl)-1H-tetrazol-5-amine regioisomers as a new class of selective antitubercular agents” (Eur J Med Chem, 2020).
